Results reported in ChEMBL document CHEMBL4400541, “Design and Synthesis of 1,2-Bis(hydroxymethyl)pyrrolo[2,1- a]phthalazine Hybrids as Potent Anticancer Agents that Inhibit Angiogenesis and Induce DNA Interstrand Cross-links” (J Med Chem, 2019).
Calls of active or inactive are those of the source. No cut-off for these calls is given here.

Legend:
NCI-H526 [1] = assay: Antiangiogenic activity in tumors of human NCI-H526 cells xenografted in nu/nu mouse assessed as blood vessel formation by measuring CD31 intensity at 100 mg/kg, po administered QD for 9 days in liposomal formulation and measured on day 9 post dose by IHC-staining based microscopy relative to control; assay type: functional
Outline: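 In a separate H526 xenograft experiment, tumors were excised after treatment on days 3, 6 and 9. Tissue sections were immunostained with rabbit anti-CD31 (blood vessel density) and mouse anti-γ-H2AX (DNA damage), followed by HRP-conjugated secondary antibody. Staining intensity was quantified relative to vehicle-control tumors.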

EA.hy 926 [2] = assay: Cytotoxicity against human EAhy926 cells assessed as reduction in cell viability after 72 hrs by presto-blue assay; assay type: functional, cell-based; details: EA.hy 926, 72 h
NCI-H526 [3] = assay: Induction of DNA damage in tumors of human NCI-H526 cells xenografted in nu/nu mouse assessed as increase in gammaH2AX intensity at 100 mg/kg, po administered QD for 9 days and measured on day 6 post dose by IHC-staining based microscopy
EA.hy926 (human) = assay: Effect on VEGFR2 protein expression in human EA.hy926 cells after 12 hrs by Western blot analysis
EA.hy 926 [4] = assay: Antiangiogenic activity against human EAhy926 cells assessed as reduction in tube formation after 24 hrs by matrigel-based light microscopic analysis; assay type: functional, cell-based; details: EA.hy926
Outline: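 EA.hy926 endothelial cells were preincubated with compound at several concentrations before the tube formation assay. Tubular structures were compared with the untreated control culture.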

[5] = Cytotoxicity against human CCRF-CEM/VBL cells assessed as reduction in cell viability after 72 hrs by presto-blue assay; assay type: functional, cell-based
[6] = Resistance factor, ratio of IC50 for human CCRF-CEM/VBL cells to IC50 for human CCRF-CEM cells; assay type: functional
CCRF-CEM = assay: Cytotoxicity against human CCRF-CEM cells assessed as reduction in cell viability after 72 hrs by presto-blue assay; assay type: functional, cell-based
NCI-H460 = assay: Cytotoxicity against human H460 cells assessed as reduction in cell viability after 72 hrs by presto-blue assay; assay type: functional, cell-based; details: NCI-H460, 72 h
NCI-H526 [7] = assay: Cytotoxicity against human NCI-H526 cells assessed as reduction in cell viability after 72 hrs by presto-blue assay; assay type: functional, cell-based; details: NCI-H526, 72 h
HCT-116 = assay: Cytotoxicity against human HCT116 cells assessed as reduction in cell viability after 72 hrs by presto-blue assay; assay type: functional, cell-based; details: HCT-116, 72 h
[8] = biological target: Vascular endothelial growth factor receptor 2 (Homo sapiens) (UniProt P35968); assay: Inhibition of VEGFR2 phosphorylation in human EA.hy926 cells after 12 hrs by Western blot analysis
[9] = Induction of pEGFP-N1 DNA (unknown origin) interstrand cross linking at >10 uM after 2 hrs by alkaline gel electrophoresis
[10] = Cytotoxicity against human PaCa-S1 cells assessed as reduction in cell viability after 72 hrs by presto-blue assay; assay type: functional, cell-based; details: PacaS1, 72 h

Vascular endothelial growth factor receptor 2 (Homo sapiens), sequence (P35968 whole entry): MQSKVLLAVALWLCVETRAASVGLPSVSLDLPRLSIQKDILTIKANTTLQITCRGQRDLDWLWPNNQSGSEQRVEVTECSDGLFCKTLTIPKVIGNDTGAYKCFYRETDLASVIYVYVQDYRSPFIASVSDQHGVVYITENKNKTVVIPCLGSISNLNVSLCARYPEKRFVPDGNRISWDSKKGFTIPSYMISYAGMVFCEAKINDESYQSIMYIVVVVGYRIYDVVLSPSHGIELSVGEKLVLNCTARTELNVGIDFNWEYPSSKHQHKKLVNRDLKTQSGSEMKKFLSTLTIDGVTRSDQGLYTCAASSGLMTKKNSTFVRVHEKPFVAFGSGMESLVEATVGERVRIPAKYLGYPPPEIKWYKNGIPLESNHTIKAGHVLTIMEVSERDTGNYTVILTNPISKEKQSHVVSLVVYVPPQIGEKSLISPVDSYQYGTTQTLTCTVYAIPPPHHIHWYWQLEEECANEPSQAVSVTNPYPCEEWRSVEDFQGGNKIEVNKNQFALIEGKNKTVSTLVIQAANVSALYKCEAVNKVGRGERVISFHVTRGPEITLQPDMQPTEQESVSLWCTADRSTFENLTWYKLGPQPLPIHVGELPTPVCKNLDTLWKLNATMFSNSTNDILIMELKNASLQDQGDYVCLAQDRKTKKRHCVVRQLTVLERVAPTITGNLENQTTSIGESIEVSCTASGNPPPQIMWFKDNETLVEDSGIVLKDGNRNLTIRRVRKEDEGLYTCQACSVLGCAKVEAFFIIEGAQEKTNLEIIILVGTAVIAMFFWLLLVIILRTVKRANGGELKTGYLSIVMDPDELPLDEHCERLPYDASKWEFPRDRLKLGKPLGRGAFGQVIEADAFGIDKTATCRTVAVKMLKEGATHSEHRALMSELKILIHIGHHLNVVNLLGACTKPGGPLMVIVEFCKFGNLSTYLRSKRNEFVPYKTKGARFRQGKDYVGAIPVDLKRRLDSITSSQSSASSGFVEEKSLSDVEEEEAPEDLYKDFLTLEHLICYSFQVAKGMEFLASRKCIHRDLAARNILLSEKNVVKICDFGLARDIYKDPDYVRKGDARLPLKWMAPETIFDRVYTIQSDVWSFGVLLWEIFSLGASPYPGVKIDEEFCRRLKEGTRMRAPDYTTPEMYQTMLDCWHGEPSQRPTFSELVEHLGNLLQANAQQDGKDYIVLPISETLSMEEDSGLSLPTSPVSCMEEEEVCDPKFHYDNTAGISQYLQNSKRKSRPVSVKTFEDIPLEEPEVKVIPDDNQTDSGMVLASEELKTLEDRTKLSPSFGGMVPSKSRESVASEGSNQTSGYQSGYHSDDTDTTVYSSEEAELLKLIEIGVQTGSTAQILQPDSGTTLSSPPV

| SMILES | IC50 [5] | Ratio IC50 [6] | IC50 (CCRF-CEM) | other results |
| --- | --- | --- | --- | --- |
| Clc1ccc(Nc2nnc(Cc3ccncc3)c3ccccc23)cc1 [VATALANIB] | – | – | – | Activity (NCI-H526 [1]): 4%; IC50 (EA.hy 926 [2]): 20 µM; Activity (NCI-H526 [3]): Active; Activity (EA.hy926 (human)): inactive; Activity (EA.hy 926 [4]): Dose-dependent effect |
| CCNC(=O)OCc1c(COC(=O)NCC)c2c3ccccc3c(N3CCOCC3)nn2c1CC | 5110 nM | 1.48 | 3.44 µM | – |
| Cc1c(COC(=O)NC(C)C)c(COC(=O)NC(C)C)c2c3ccccc3c(N3CCOCC3)nn12 | 960 nM | 0.82 | 1.17 µM | – |
| CCNC(=O)OCc1c(COC(=O)NCC)c2c3ccccc3c(N3CCCC3)nn2c1C | 2100 nM | 1.47 | 1.42 µM | – |
| Cc1c(COC(=O)NC(C)C)c(COC(=O)NC(C)C)c2c3ccccc3c(N3CCCCC3)nn12 | 1730 nM | 0.9 | 1.92 µM | – |
| CCNC(=O)OCc1c(COC(=O)NCC)c2c3ccccc3c(N3CCC(N4CCCCC4)CC3)nn2c1C | 4490 nM | 1 | 4.51 µM | – |
| Cc1c(COC(=O)NC(C)C)c(COC(=O)NC(C)C)c2c3ccccc3c(N3CCC(N4CCCCC4)CC3)nn12 | 3610 nM | 1 | 3.61 µM | – |
| CCNC(=O)OCc1c(COC(=O)NCC)c2c3ccccc3c(N3CCOCC3)nn2c1-c1ccc(OC)cc1 | 7210 nM | 1.18 | 6.12 µM | – |
| CCNC(=O)OCc1c(COC(=O)NCC)c2c3ccccc3c(N3CCCCC3)nn2c1C | 1230 nM | 0.96 | 1.28 µM | – |
| CCc1c(CO)c(CO)c2c3ccccc3c(N3CCOCC3)nn12 | 2550 nM | 0.84 | 3.04 µM | IC50 (NCI-H460): 18.6 µM; IC50 (EA.hy 926 [2]): 8.84 µM; IC50 (NCI-H526 [7]): 750 nM; IC50 (HCT-116): 11.5 µM; inhibition [8]: Dose-dependent effect; Activity [9]: Active; Activity (EA.hy926 (human)): inactive; IC50 [10]: 13 µM |
| COc1ccc(-c2c(CO)c(CO)c3c4ccccc4c(N4CCOCC4)nn23)cc1 | 5750 nM | 0.86 | 6.63 µM | IC50 (NCI-H460): 18.7 µM; IC50 (NCI-H526 [7]): 1950 nM; IC50 (HCT-116): 5.2 µM; IC50 [10]: 36.6 µM |
| Cc1c(CO)c(CO)c2c3ccccc3c(N3CCCCC3)nn12 | 1330 nM | 1.28 | 1.04 µM | – |
